Results on 18 compounds are retold here after ChEMBL document CHEMBL2046311, “Design, synthesis, and molecular hybrids of caudatin and cinnamic acids as novel anti-hepatitis B virus agents” (Eur J Med Chem, 2012).

Series [1] is described as follows: Selectivity index, ratio of CC50 for human HepG2(2.2.15) cells to IC50 for Hepatitis B virus infected in human HepG2(2.2.15) cells assessed as inhibition of viral DNA replication. It is filed as functional. An outline of the steps: (§1)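 SI calculated as CC50 (MTT, HepG 2.2.15) divided by IC50 for the named read-out (HBV DNA by real-time PCR, or HBeAg or HBsAg secretion by ELISA), in the same cell line.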

Series [2] can be described thus: Selectivity index, ratio of CC50 for human HepG2(2.2.15) cells to IC50 for Hepatitis B virus infected in human HepG2(2.2.15) cells assessed as inhibition of viral e antigen secretion. It is filed as functional. An outline of the steps:
as §1

A short description of series [3]: Cytotoxicity against human HepG2(2.2.15) cells by modified-MTT assay. It is filed as cell-based. The method, boiled down: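 HepG 2.2.15 cells in RPMI-1640 with 10% fetal calf serum at 37 °C, 5% CO2. Compounds in DMSO, final DMSO below 2.5 μL/mL. Viability read by modified MTT method. CC50 is the mean of at least two experiments.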
In series [4] the test system is Hepatitis B virus. Briefly: Antiviral activity against Hepatitis B virus infected in human HepG2(2.2.15) cells assessed as inhibition of viral DNA replication by PCR analysis. It is filed as functional, organism-based. The method, boiled down: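 HepG 2.2.15 cells grown in RPMI-1640 with 10% fetal calf serum, […] and penicillin/streptomycin at 37 °C, 5% CO2. Compounds added in DMSO, kept below 2.5 μL/mL. HBV DNA quantified by SYBR Green real-time PCR with HBV-specific primers spanning 541–591 bp. IC50 values are means of at least two experiments.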

Series [5] deals with Hepatitis B virus. Briefly: Antiviral activity against Hepatitis B virus infected in human HepG2(2.2.15) cells assessed as inhibition of viral surface antigen secretion by ELISA. It is filed as functional, organism-based. An outline of the steps: (§2)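 HepG 2.2.15 cells in RPMI-1640 with 10% fetal calf serum at 37 °C, 5% CO2. Compounds dissolved in DMSO, culture DMSO below 2.5 μL/mL. Secreted HBeAg and HBsAg measured by ELISA. IC50 values are means of at least two experiments.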

Series [6] in a line: Selectivity index, ratio of CC50 for human HepG2(2.2.15) cells to IC50 for Hepatitis B virus infected in human HepG2(2.2.15) cells assessed as inhibition of viral surface antigen secretion. It is filed as functional. An outline of the steps: as §1
In series [7] the test system is Hepatitis B virus. Briefly: Antiviral activity against Hepatitis B virus infected in human HepG2(2.2.15) cells assessed as inhibition of viral e antigen secretion by ELISA. Format: functional, organism-based. The method, boiled down:
as §2

On to `CC(=O)[C@]1(O)CC[C@@]2(O)[C@]1(C)[C@H](OC(=O)/C=C(\C)C(C)C)C[C@@H]1[C@@]3(C)CC[C@H](OC(=O)/C=C/c4cccc(F)c4)CC3=CC[C@]12O`, for which the “Ratio CC50/IC50” value in series [1] is listed as above 224; in series [2], above 84.7; in series [6], above 126.7. In series [3], this compound gave a CC50 above 1060 µM. The IC50 in series [4] came out at 4.75 µM; in series [5] it was 8.4 µM; in series [7], 12.6 µM.

For the compound `COc1ccc(/C=C/C(=O)O[C@H]2CC[C@@]3(C)C(=CC[C@]4(O)[C@@H]3C[C@@H](OC(=O)/C=C(\C)C(C)C)[C@@]3(C)[C@]4(O)CC[C@@]3(O)C(C)=O)C2)cc1`, the results for the “Ratio CC50/IC50” value in series [1], in series [2] and in series [6] were above 127.1, above 2.4 and above 12.9, respectively. The same compound returned a CC50 in series [3] above 1380 µM. The values for the IC50 in series [4], in series [5] and in series [7] were 10.9 µM, 108 µM and 569 µM, respectively.

Regarding `CC(=O)[C@]1(O)CC[C@@]2(O)[C@]1(C)[C@H](OC(=O)/C=C(\C)C(C)C)C[C@@H]1[C@@]3(C)CC[C@H](OC(=O)/C=C/c4ccccc4C(F)(F)F)CC3=CC[C@]12O`, the figures for the “Ratio CC50/IC50” value in series [1], in series [2] and in series [6] were 352.9, below 1.4 and 37.6, respectively. In addition, it took 1760 µM to reach half-maximal cytotoxicity in series [3] (CC50). For the same compound, the figures for the IC50 in series [4], in series [5] and in series [7] were 5 µM, 46.9 µM and above 1280 µM, respectively.

Regarding `CC(=O)[C@]1(O)CC[C@@]2(O)[C@]1(C)[C@H](OC(=O)/C=C(\C)C(C)C)C[C@@H]1[C@@]3(C)CC[C@H](OC(=O)/C=C/c4ccccc4)CC3=CC[C@]12O`, the “Ratio CC50/IC50” value in series [1] is recorded as above 239.9; in series [2], above 15; in series [6], above 29.3. In series [3], this compound registered a CC50 above 1420 µM. The concentration for half-maximal inhibition (IC50) in series [4] was 5.91 µM; in series [5] it was 48.3 µM; in series [7], 94.2 µM.

With `CC(=O)[C@]1(O)CC[C@@]2(O)[C@]1(C)[C@H](OC(=O)/C=C(\C)C(C)C)C[C@@H]1[C@@]3(C)CC[C@H](OC(=O)/C=C/c4ccc(C(F)(F)F)cc4)CC3=CC[C@]12O`, the figures for the “Ratio CC50/IC50” value in series [1], in series [2] and in series [6] were above 125.9, above 1 and above 21.1, respectively. The CC50 in series [3] is above 1270 µM. Moreover, the half-maximal inhibitory concentration (IC50) turned out to be 10.1 µM in series [4], 60.2 µM in series [5] and 1270 µM in series [7].

With `CC(=O)[C@]1(O)CC[C@@]2(O)[C@]1(C)[C@H](OC(=O)/C=C(\C)C(C)C)C[C@@H]1[C@@]3(C)CC[C@H](OC(=O)/C=C/c4cccc(C)c4)CC3=CC[C@]12O`, the “Ratio CC50/IC50” value is above 192.6 in series [1], above 10.5 in series [2] and above 54.7 in series [6]. Also, the cytotoxic concentration (CC50) in series [3] was above 1390 µM. Also, the results for the IC50 in series [4], in series [5] and in series [7] were 7.22 µM, 25.4 µM and 132 µM, respectively.

Turning to `CC(=O)[C@]1(O)CC[C@@]2(O)[C@]1(C)[C@H](OC(=O)/C=C(\C)C(C)C)C[C@@H]1[C@@]3(C)CC[C@H](OC(=O)/C=C/c4cccc(Cl)c4)CC3=CC[C@]12O`, the “Ratio CC50/IC50” value was above 103.6 in series [1], above 3.7 in series [2] and above 70.1 in series [6]. The compound further registered a CC50 in series [3] above 1320 µM. Besides, the IC50 in series [4] came to 12.7 µM; in series [5], 18.8 µM; in series [7], 359 µM.

Turning to `CC(=O)[C@]1(O)CC[C@@]2(O)[C@]1(C)[C@H](OC(=O)/C=C(\C)C(C)C)C[C@@H]1[C@@]3(C)CC[C@H](OC(=O)/C=C/c4ccc(F)c(C(F)(F)F)c4)CC3=CC[C@]12O`, the figures for the “Ratio CC50/IC50” value in series [1], in series [2] and in series [6] were above 149.2, above 1.7 and above 18.6, respectively. In addition, the CC50 in series [3] was above 1330 µM. Further, the concentration for half-maximal inhibition (IC50) amounted to 8.93 µM in series [4], 71.6 µM in series [5] and 798 µM in series [7].

As to `COc1cccc(/C=C/C(=O)O[C@H]2CC[C@@]3(C)C(=CC[C@]4(O)[C@@H]3C[C@@H](OC(=O)/C=C(\C)C(C)C)[C@@]3(C)[C@]4(O)CC[C@@]3(O)C(C)=O)C2)c1`, the “Ratio CC50/IC50” value in series [1] is given as above 241.2; in series [2], above 43.3; in series [6], above 102. In series [3], this compound displayed a CC50 above 1080 µM. The IC50 was found to be 4.46 µM in series [4], 10.5 µM in series [5] and 24.9 µM in series [7].

Take `CC(=O)[C@]1(O)CC[C@@]2(O)[C@]1(C)[C@H](OC(=O)/C=C(\C)C(C)C)C[C@@H]1[C@@]3(C)CC[C@H](OC(=O)/C=C/c4ccc(Cl)c([N+](=O)[O-])c4)CC3=CC[C@]12O`: the results for the “Ratio CC50/IC50” value in series [1], in series [2] and in series [6] were 71.3, 5.7 and 47.3, respectively. This compound also returned a CC50 in series [3] of 450 µM. The values for the IC50 in series [4], in series [5] and in series [7] were 6.31 µM, 9.52 µM and 79.5 µM, respectively.

`CC(=O)[C@]1(O)CC[C@@]2(O)[C@]1(C)[C@H](OC(=O)/C=C(\C)C(C)C)C[C@@H]1[C@@]3(C)CC[C@H](OC(=O)/C=C/c4ccc(F)cc4)CC3=CC[C@]12O`: the entries for the “Ratio CC50/IC50” value in series [1], in series [2] and in series [6] were above 123.9, above 32.6 and above 28.3, respectively. The compound further yielded a CC50 in series [3] above 1290 µM. Further, the IC50 in series [4] was found to be 10.4 µM; in series [5] it was 45.6 µM; in series [7] it was 39.5 µM.

For the compound `CC(=O)[C@]1(O)CC[C@@]2(O)[C@]1(C)[C@H](OC(=O)/C=C(\C)C(C)C)C[C@@H]1[C@@]3(C)CC[C@H](OC(=O)/C=C/c4ccc5c(c4)OCO5)CC3=CC[C@]12O`, the results for the “Ratio CC50/IC50” value in series [1], in series [2] and in series [6] were above 256.7, above 37.9 and above 176.7, respectively. The CC50 in series [3] was above 1660 µM. Further, the IC50 in series [4] worked out at 6.45 µM; in series [5], 9.37 µM; in series [7], 43.7 µM.

Turning to `CC(=O)[C@]1(O)CC[C@@]2(O)[C@]1(C)[C@H](OC(=O)/C=C(\C)C(C)C)C[C@@H]1[C@@]3(C)CC[C@H](OC(=O)/C=C/c4ccc(C=O)cc4)CC3=CC[C@]12O`, the “Ratio CC50/IC50” value in series [1] is on record as 6.3; in series [2] it was 2.1; in series [6] it was 1.7. The compound further showed a CC50 in series [3] of 40.2 µM. Also, the IC50 in series [4] turned out to be 6.34 µM; in series [5], 23.5 µM; in series [7], 19.2 µM.

On to `COc1ccc(/C=C/C(=O)O[C@H]2CC[C@@]3(C)C(=CC[C@]4(O)[C@@H]3C[C@@H](OC(=O)/C=C(\C)C(C)C)[C@@]3(C)[C@]4(O)CC[C@@]3(O)C(C)=O)C2)cc1OC`, for which the “Ratio CC50/IC50” value is listed as above 135.6 in series [1], above 18.8 in series [2] and above 72.7 in series [6]. Moreover, in series [3], the CC50 was above 1600 µM. For the same compound, the results for the IC50 in series [4], in series [5] and in series [7] were 11.8 µM, 22.1 µM and 85.2 µM, respectively.

`CC(=O)[C@]1(O)CC[C@@]2(O)[C@]1(C)[C@H](OC(=O)/C=C(\C)C(C)C)C[C@@H]1[C@@]3(C)CC[C@H](OC(=O)/C=C/c4cccc(F)c4F)CC3=CC[C@]12O`: the “Ratio CC50/IC50” value in series [1] is listed as above 41.2; in series [2], 7.2; in series [6], 9. In series [3], this compound displayed a CC50 of 118 µM. The IC50 in series [4] turned out to be 2.86 µM; in series [5] it was 13.2 µM; in series [7], 16.4 µM.

Regarding `CC(=O)[C@]1(O)CC[C@@]2(O)[C@]1(C)[C@H](OC(=O)/C=C(\C)C(C)C)C[C@@H]1[C@@]3(C)CC[C@H](OC(=O)/C=C/c4ccccc4C)CC3=CC[C@]12O`, the “Ratio CC50/IC50” value came out at 190.4 in series [1], 6 in series [2] and 16.9 in series [6]. The CC50 in series [3] is 1370 µM. For the same compound, the values for the concentration for half-maximal inhibition (IC50) in series [4], in series [5] and in series [7] were 7.2 µM, 81.1 µM and 230 µM, respectively.

`CCOc1ccccc1/C=C/C(=O)O[C@H]1CC[C@@]2(C)C(=CC[C@]3(O)[C@@H]2C[C@@H](OC(=O)/C=C(\C)C(C)C)[C@@]2(C)[C@]3(O)CC[C@@]2(O)C(C)=O)C1`: the “Ratio CC50/IC50” value in series [1] was above 143.8; in series [2], above 4.3; in series [6], above 42.6. This compound gave a cytotoxic concentration (CC50) in series [3] above 1730 µM. The IC50 in series [4] worked out at 12 µM; in series [5], 40.6 µM; in series [7], 404 µM.

On to `COc1cc(/C=C/C(=O)O[C@H]2CC[C@@]3(C)C(=CC[C@]4(O)[C@@H]3C[C@@H](OC(=O)/C=C(\C)C(C)C)[C@@]3(C)[C@]4(O)CC[C@@]3(O)C(C)=O)C2)cc(OC)c1`, for which the entries for the “Ratio CC50/IC50” value in series [1], in series [2] and in series [6] were above 87.4, above 2.7 and above 34.6, respectively. In addition, the CC50 in series [3] is above 1020 µM. For the same compound, the 50% inhibitory concentration (IC50) in series [4] turned out to be 11.7 µM; in series [5] it was 29.6 µM; in series [7], 380 µM.
